According to paper PMC3100417 (Biomaterials, 2011):

Experiments:
Recombinant rat β-NGF = Recombinant rat β-NGF (Rattus norvegicus, UniProt P25427); experiment: NGF binding and release from hydrogels; details: for NGF remaining in solution after incubation: 10 ng/well NGF in uDMEM, 2 h, ELISA, 10% PEG hydrogels, 5 mM peptide; for release of NGF from hydrogels: monitored over 48 h after initial binding
Summary of the method: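 Recombinant rat β-NGF at 0.05 µg/mL final in uDMEM added. Media collected with replacement at 2, 4, 6, 24 and 48 h and stored at −80 °C. Sandwich ELISA gave bound NGF and cumulative release.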

radiolabeled lipoplexes = experiment: DNA binding and release of lipoplexes to hydrogel surfaces; details: for amount of bound DNA retained: release study, by day 6
Summary of the method: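 Cell-free hydrogels carrying 5 mM RDG, KDKG, K4 or K8 peptide, washed immediately and after 1 h swelling in uDMEM. Radiolabelled TransFast–plasmid lipoplexes in uDMEM added at 2 µg DNA/well for 2 h at room temperature. Unbound solution removed and scintillation-counted. Gels washed twice with uDMEM immediately and at 2, 4 and 6 h, then sampled periodically with replacement for 6 days. Counts converted to DNA via standard curve.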

[1] = cited from earlier work

Chain of Recombinant rat β-NGF (P25427 122-241): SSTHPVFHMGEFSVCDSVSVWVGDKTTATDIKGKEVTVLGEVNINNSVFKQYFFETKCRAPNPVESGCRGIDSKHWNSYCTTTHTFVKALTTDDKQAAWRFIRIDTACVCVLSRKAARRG

| Substance | NGF remaining in solution after incubation (Recombinant rat β-NGF) [ng] | release of NGF from hydrogels (Recombinant rat β-NGF) | mean quantity of vector bound, greater than KDKG and RDG conditions (radiolabeled lipoplexes; throughout the 6-day release study) | amount of bound DNA retained (radiolabeled lipoplexes) [%] | diffusivity of NGF, DN [1] | rate constant for NGF degradation, kdeg ([1]; in buffered solution) [s⁻¹] |
| --- | --- | --- | --- | --- | --- | --- |
| GCGKKKK [K4] | 3.4 | intermediate between the RDG and K8 conditions | approximately 5% |  |  |  |
| GCGYGKKKKKKKK [K8] | 3.2 | lowest |  | 41 |  |  |
| GCGYGRDGSPG [reference compound] | 3.8 |  |  | 20 |  |  |
| NGF: nerve growth factor protein |  |  |  |  | 12 × 10^−7 cm^2/s | 4.83e-05 |
